Consider ten compounds from paper PMC7115421 (European Journal of Medicinal Chemistry, 2009).

As a reminder, the IC50 is the midpoint of a concentration-inhibition curve. As usually defined, the GI50 is the concentration that inhibits growth by half.

Data set [1] deals with 184B5 immortalized breast cell line. The data set is described as follows: SRB cytotoxicity assay, 184B5 non-cancer cells. The following applies: for killing of 184B5 non-cancer cells (in words): combined with constant amount of Akt inhibitors 7–10 (0.04, 0.4, 3.5, 0.5 μM). It is filed as cell-based, human. Background: In SRB staining, fixed cells bind dye roughly in proportion to their protein.

For data set [2], the system named is MDA-MB468, MDA-MB231 and MCF7 breast cancer cell lines. The data set is described as follows: SRB cytotoxicity assay, three breast cancer cell lines together. It is filed as cell-based, human. The following applies: for sensitization of cell killing by PI3K-Akt inhibitors (in words): in combination with GI20 doses of PI3K-Akt inhibitors, three breast cancer cell lines. The essentials: (§1)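 Cells plated at 5000–10,000/well and held 24 h at 37 °C, 5% CO2; time-zero wells TCA-fixed. Test compound from DMSO stock, seven concentrations (2–10-fold dilutions), 48 h; DMSO-matched medium control. Cold TCA fixation (10% final), 60 min, 4 °C; 0.4% SRB stain; Tris base solubilisation; A515–564 nm. Growth % = (Ti−Tz)/(C−Tz)×100; GI values from variable-slope sigmoidal fit; triplicates, ≥3 independent experiments.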

The test system of data set [3] is MCF7 breast cancer cell line. The data set is described as follows: SRB cytotoxicity assay, MCF7. It is filed as cell-based, human. The essentials: (§2)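 Cells grown in RPMI 1640 with 10% FBS and 2 mM L-glutamine at 37 °C, 5% CO2. 5000–10,000 cells/well seeded 24 h before dosing. Seven concentrations from 2–10-fold serial dilutions; medium with matched DMSO as control. After 48 h: TCA fixation (60 min, 4 °C), 0.4% SRB, Tris solubilisation, absorbance 515–564 nm. Growth = (Ti−Tz)/(C−Tz)×100. GI50 from variable-slope sigmoidal fit; triplicates, ≥3 experiments.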

In data set [4] the test system is MDA-MB468, MDA-MB231, MCF7 and 184B5. In words: SRB cytotoxicity assay, all four cell lines together. Particulars: for average GI20 values on the four cell lines: average over MDA-MB468, MDA-MB231, MCF7, 184B5; for cytotoxicity (in words) on the four cell lines: PI3K-Akt inhibitor alone. The format is cell-based, human. The essentials:
as §1

For data set [5], the system named is MDA-MB468 breast cancer cell line. In words: SRB cytotoxicity assay, MDA-MB468. The following applies: Homo sapiens. It is filed as cell-based. An outline of the steps: as §2
For data set [6], the system named is MDA-MB231 breast cancer cell line. In words: SRB cytotoxicity assay, MDA-MB231. The format is cell-based. The following applies: Homo sapiens. The essentials:
as §2

For `CCCCNc1ccnc2cc(F)ccc12` [Compound 3, Butyl-(7-fluoro-quinolin-4-yl)-amine], in data set [1], the “killing of 184B5 non-cancer cells (in words)” value is given as “effectively killed”. The “sensitization of cell killing by PI3K-Akt inhibitors (in words)” value in data set [2] is given as “generally not effective sensitizers”.

For the compound `O=c1[nH]c2ccccc2n1C1CCN(Cc2ccc(-c3nc4cc5nc[nH]c5cc4nc3-c3ccccc3)cc2)CC1` [Compound 8, 1-{1-[4-(7-Phenyl-1H-imidazo[4,5-g]quinoxalin-6-yl)-benzyl]-piperidin-4-yl}-1,3-dihydro-benzoimidazol-2-one], the “cell killing (in words) of MCF7” value in data set [3] (PI3K-Akt inhibitor alone, not other cells examined) was “killed MCF7 cells effectively”.

As for `CN(C)CCNc1ccnc2cc(F)ccc12` [Compound 5, N′-(7-Fluoro-quinolin-4-yl)-N,N-dimethyl-ethane-1,2-diamine], the “sensitization of cell killing by PI3K-Akt inhibitors (in words)” value in data set [2] is “substantial enhancement of cell killing”.

Consider `CN(C)CCNc1ccnc2cc(Cl)ccc12` [Compound 4, N′-(7-Chloro-quinolin-4-yl)-N,N-dimethyl-ethane-1,2-diamine], for which, in data set [2], the “sensitization of cell killing by PI3K-Akt inhibitors (in words)” value is reported as “substantial enhancement of cell killing”.

For `CCCCNc1ccnc2cc(Cl)ccc12` [Compound 2, Butyl-(7-chloro-quinolin-4-yl)-amine], the “killing of 184B5 non-cancer cells (in words)” value in data set [1] is “effectively killed”. Further, in data set [2], the “sensitization of cell killing by PI3K-Akt inhibitors (in words)” value is given as “generally not effective sensitizers”.

With `O=c1cc(N2CCOCC2)oc2c(-c3ccccc3)cccc12` [Compound 10, 2-Morpholin-4-yl-8-phenyl-chromen-4-one], the “average GI20 values on the four cell lines” value in data set [4] was 0.52 µM.

Take `COc1ccc2c(NCCN(C)C)ccnc2c1` [Compound 6, N′-(7-Methoxy-quinolin-4-yl)-N,N-dimethyl-ethane-1,2-diamine]: the “sensitization of cell killing by PI3K-Akt inhibitors (in words)” value in data set [2] is reported as “not very effective”.

In the case of `CC[n+]1c(C=CN(C)c2ccccc2)n(-c2ccccc2)c2ccc(-c3nc4ccccc4s3)cc21.[I-]` [Compound 7, 6-Benzothiazol-2-yl-1-ethyl-2-[2-(methyl-phenyl-amino)-vinyl]-3-phenyl-3H-benzoimidazol-1-ium Iodide], in data set [4], the “cytotoxicity (in words) on the four cell lines” value is “the most cytotoxic” and the “average GI20 values on the four cell lines” value amounted to 0.04 µM.

Turning to `CCN(CC)CCCC(C)Nc1ccnc2cc(Cl)ccc12` (centres unmarked) [Compound 1, Chloroquine diphosphate], the IC50 stood at 28.6 µM in data set [5] (MDA-MB-468); 22.5 µM in data set [6] (MDA-MB-231); 38.4 µM in data set [3] (Homo sapiens, MCF7); 76.1 µM in data set [1] (Homo sapiens, 184B5). The GI50 in data set [5] (MDA-MB-468, 48 h) was 28.6 ± 1.25 µM; in data set [6] (MDA-MB-231, 48 h) it was 22.5 ± 1.44 µM; in data set [3] (Homo sapiens, MCF7, 48 h) it was 38.4 ± 1.2 µM; in data set [2] (Homo sapiens, read-out: GI50 on the cancer cell lines (range)), 22.5 to 38.4 µM.

For `CCN(CC)CCCCN1c2ccccc2OC2C=CC(Cl)=CC21.Cl` (centres unmarked) [Compound 9, [4-(2-chloro-4a,10a-dihydro-phenoxazin-10-yl)-butyl]-diethyl-amine hydrochloride], the “cytotoxicity (in words) on the four cell lines” value in data set [4] is listed as “only week cytotoxicity”.
